# ChEMBL document CHEMBL2029255, “Quantitative and site-directed chemical modification of hypocrellins toward direct drug delivery and effective photodynamic activity” (J Med Chem, 2012)
# The source made the active and inactive calls. The rule behind the calls is not given here.
# Tests used:
# [1] = Photosensitization activity of the compound assessed as singlet oxygen production by DPA-bleaching method; assay type: physicochemical
# [2] = Solubility of the compound in phosphate buffered saline at pH 7.4 after 12 hrs; assay type: physicochemical
# Procedure, shortened: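 Compound dissolved in PBS (pH 7.4) at a series of concentrations, kept 12 h in dark; absorption spectra recorded and absorbance plotted against concentration to derive solubility; mean of three independent experiments ± SEM.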
# [3] = Drug uptake in liposomes after 2 hrs; assay type: ADME, subcellular, Liposome; details: artificial membrane
# Procedure, shortened: (§1)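 Liposomes of egg phosphatidylcholine and cholesterol (film-ultrasonic method), 0.08 g/L in PBS pH 7.4. Compound from DMSO stock (2 mg/mL) diluted in PBS to 0–8 μM final, added to liposomes with stirring; absorption spectra recorded over time; peak absorbance plotted against concentration at the equilibration time (2, 4 or 5 h, depending on compound).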
# [4] = 1-Octanol-phosphate buffered saline partition coefficient of the compound at pH 7.4
# [5] = Drug uptake in liposomes after 5 hrs; assay type: ADME, subcellular, Liposome; details: artificial membrane; procedure, shortened: as §1
# [6] = tested on: BGC-823; assay: Cytotoxicity against human BGC823 cells assessed as cell death preincubated for 5 hrs in dark condition followed by irradiation with a 532 nm laser of 20 J/cm2 for 1000 seconds measured after 24 hrs by MTT assay; assay type: functional, cell-based; details: BGC-823, light or radiation study
# Procedure, shortened: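 BGC823 cells in DMEM/5% FBS seeded at 5 × 10^5 cells/mL, 24 h at 37 °C, 5% CO2; photosensitizer (0, 19, 38, 57, 76 nM) in FBS-free DMEM, 5 h in dark; medium replaced, 532 nm laser irradiation 20 J/cm2 (20 mW/cm2) for 1000 s; 24 h dark; MTT 90 min, DMSO, OD 570 nm. IC50 = concentration killing 50% of cells.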
# [7] = tested on: BGC-823; assay: Cytotoxicity against human BGC823 cells assessed as cell death up to 76 nM after 24 hrs by MTT assay; assay type: functional, cell-based
# Procedure, shortened: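 Dark toxicity: BGC823 cells in DMEM/5% FBS seeded at 5 × 10^5 cells/mL, 24 h at 37 °C, 5% CO2; photosensitizer (0–76 nM) in FBS-free DMEM 5 h in dark; fresh medium, no irradiation, 24 h in dark; survival by MTT (90 min), formazan in DMSO, OD 570 nm.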
# [8] = Drug uptake in liposomes after 4 hrs; assay type: ADME, subcellular, Liposome; details: artificial membrane; procedure, shortened: as §1
# [9] = tested on: BGC-823; assay: Cellular uptake in human BGC823 cells at 1 uM after 5 hrs by laser confocal fluorescence microscope analysis; assay type: ADME, cell-based; details: bgc-823, 5 h
# Procedure, shortened: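 BGC823 cells seeded on coverslips at 1 × 10^5, grown overnight at 37 °C, 5% CO2; medium removed, incubated with compound (1 μM) 5 h at 37 °C; rinsed three times with PBS, imaged by confocal microscopy with 488 nm argon laser excitation, emission 650–750 nm collected. Control without photosensitizer.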
SMILES,Activity [1],solubility at 12 h [2] [µg/mL],Drug uptake [3] [µM],PC [4],Drug uptake [5] [µM],IC50 [6] [nM],Activity [7],Drug uptake [8] [µM],Drug uptake [9]
COc1c2c3c4c(c(OC)c(=O)c5c(O)cc(OC)c(c6c(OC)cc(O)c(c1=O)c63)c54)C(/C(C)=N/CCCCCCS(=O)(=O)O)=C(C)C2,1.01,200,–,–,–,–,–,–,–
COc1c2c3c4c(c(NCCS(=O)(=O)O)c(=O)c5c(O)cc(OC)c(c6c(OC)cc(O)c(c1=O)c63)c54)CC(C)=C2C(C)=O,–,9200,3,2.2,–,–,–,–,–
COC1=C(C(C)=O)C2=C(C)Cc3c(OC)c(=O)c(O)c4cc(OC)c5c(OC)cc(O)c6c(c2c3c4c56)C1=O,0.76,4.6,–,–,7,40,inactive,–,–
COc1c2c3c4c(c(OC)c(=O)c5c(O)cc(OC)c(c6c(OC)cc(O)c(c1=O)c63)c54)C(/C(C)=N/CCCS(=O)(=O)O)=C(C)C2,–,6600,–,4.8,–,–,–,–,–
COc1c2c3c4c(c(OC)c(=O)c5c(O)cc(OC)c(c6c(OC)cc(O)c(c1=O)c63)c54)C(/C(C)=N/CCCCS(=O)(=O)O)=C(C)C2,0.94,3900,–,7.5,–,54,inactive,–,–
COc1c2c3c4c(c(OC)c(=O)c5c(O)cc(OC)c(c6c(OC)cc(O)c(c1=O)c63)c54)C(/C(C)=N/CCCCCS(=O)(=O)O)=C(C)C2,0.98,1700,–,9,–,22,inactive,6.5,Active
